Laboratory results from ChEMBL document CHEMBL2331266, “Five-membered iminocyclitol α-glucosidase inhibitors: synthetic, biological screening and in silico studies” (Bioorg Med Chem, 2013).

How the values were obtained:
[1] = test system: Saccharomyces cerevisiae; test: Inhibition of Saccharomyces cerevisiae alpha-glucosidase using p-nitrophenyl-alpha-D-[…] as substrate at = / >10.9 mM after 20 mins by UV/Vis spectrophotometric analysis
How it was run: (§1)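 Baker's yeast α-glucosidase at 0.04 U/mL in 0.1 M phosphate buffer, pH 6.7. Substrate was 2 mM p-nitrophenyl-α-D-glucopyranoside; the optimized Km was 0.258 mM. Inhibitors were dissolved in 2% DMSO in the same buffer and tested at up to 46 mM. Activity was read as the p-nitrophenol released. Five replicates per sample.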

[2] = Inhibition of Saccharomyces cerevisiae alpha-glucosidase using p-nitrophenyl-alpha-D-[…] as substrate after 20 mins by UV/Vis spectrophotometric analysis; how it was run: as §1
[3] = test system: Saccharomyces cerevisiae; test: Inhibition of Saccharomyces cerevisiae alpha-glucosidase using p-nitrophenyl-alpha-D-[…] as substrate at 25 mM after 20 mins by UV/Vis spectrophotometric analysis; how it was run: as §1

Compound | inhibition [1] [%] | IC50 [2] [mM] | inhibition [3] [%]
O[C@@H]1CN(Cc2ccccc2)C[C@H]1O | > 50 | 25 | –
C[C@H]1O[C@H](O[C@H]2[C@H](O)[C@@H](O)[C@@H](O[C@H]3[C@H](O)[C@@H](O)C(O)O[C@@H]3CO)O[C@@H]2CO)[C@H](O)[C@@H](O)[C@@H]1N[C@H]1C=C(CO)[C@@H](O)[C@H](O)[C@H]1O (stereo partly specified) [ACARBOSE] | – | 25 | –
O[C@H]1CN(Cc2ccccc2)C[C@@H]1O | > 50 | 38 | –

More lines, now with the values ahead:

inhibition [1] [%] | IC50 [2] [mM] | inhibition [3] [%] | Compound
> 50 | 10.9 | – | O[C@H]1CNC[C@@H]1O
> 50 | 12.5 | 80 | CC(=O)O[C@H]1CNC[C@@H]1OC(C)=O
– | – | 40 | CC(=O)O[C@@H]1CNC[C@H]1OC(C)=O
